EP2 modulator – EP2 receptor (human) modulation. P43116. EP2-expressing cells, cAMP HTRF FRET, PGE2 co-stimulation. induction, % at 25 µM. 0.83% of 260,000 active. AID 940;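 active = compounds whose cAMP rise, as percent of the full-agonist control response, exceeds 60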;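 also: rat C6 glioma line stably carrying human EP2 under a CMV promoter; the protocol text gives 20 µM as final concentration; 100% = response of wells given 1 µM PGE2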
Granule exo inh – blocks lytic granule exocytosis; TALL-104 LAMP-1 surface exposure, flow cytometry; cells stimulated with thapsigargin and PMA; inhibition, % at 10 µM; 0.66% of 360,000 active; AID 651702;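 active = inhibition above about 55%, limit read from the data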
MC4R ag barr – human MC4R agonism via beta-arrestin; U2OS MC4R beta-arrestin complementation, luminescence; percent of melanotan II response, DMSO zero; activation, % at 8.9 µM; 0.98% of 360,000 active; AID 540308;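 active = activation above a per-plate cutoff, the mean activation of sample wells on that plate plus 3 SD, cut at about 8% in these data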
Target sequence (P32245 whole entry, looked up): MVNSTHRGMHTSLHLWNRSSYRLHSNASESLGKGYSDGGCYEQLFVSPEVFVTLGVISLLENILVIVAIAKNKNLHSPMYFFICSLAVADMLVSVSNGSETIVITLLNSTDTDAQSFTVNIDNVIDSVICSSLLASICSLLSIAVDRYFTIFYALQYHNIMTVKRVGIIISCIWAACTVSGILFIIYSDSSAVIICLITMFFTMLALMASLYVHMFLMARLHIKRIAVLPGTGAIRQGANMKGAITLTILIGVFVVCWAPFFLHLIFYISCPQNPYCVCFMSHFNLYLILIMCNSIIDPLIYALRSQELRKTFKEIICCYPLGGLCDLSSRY
T cell modulator – T cell immune modulation candidate; 2C CD8+ T cell-vesicle binding, flow cytometry; active compounds read low; response (vesicle binding), % at 7 µM; 0.068% of 330,000 active;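 active = response, share of CD8 T cells binding vesicles, and their 90th percentile fluorescence all below set limits, cut at about 80% in these data, passing the limit was not always enough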;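 also: values below 100% mean blocked vesicle binding to the CD8+ T cells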
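Assay system: 2C TCR transgenic mouse naive CD8+ T cells, MACS-purified | Read-out: CD8+ gate FL2 mean fluorescence as % of same-row positive control | Signal: High-throughput flow cytometry with anti-B7-1 and anti-CD8 staining | Timing: Binding step 1.5 h, 37 °C, antibody labelling 20 min, ice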
MC4R antagonist – blocks human MC4R cAMP signaling; AID 540295; MC4R-expressing cells, MTII-stimulated cAMP, LANCE TR-FRET; 0.48% of 360,000 active; inhibition, % at 6.5 µM; P32245;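 active = inhibition above its plate's cutoff, the mean of tested wells on that plate plus 3 SD, cut at about 29% in these data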;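 also: 0% = Melanotan II alone and 100% = Melanotan II plus saturating MCL0020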
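Material – human MC4R-expressing U2OS cells · Repeats – no replicates · Detection – TR-FRET with Eu-cAMP and labeled anti-cAMP, 671 nm · Times – compound 30 min, challenge 1 h, detection 1 h · Compound – single nominal compound dose of 6.5 µM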
EP2 antag – EP2 receptor (human) inhibition; C6 glioma cells expressing human EP2, cAMP TR-FRET; cells stimulated with saturating PGE2; 0.52% of 260,000 active; inhibition, % at 25 µM; P43116;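 active = percent inhibition above 40 after rounding to a whole number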;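 also: rat C6 glioma host cells with rolipram phosphodiesterase inhibitor present; the protocol text gives 20 µM as final concentration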
* marks the source's active call; other numbers are inactive results; i = inactive; x = no result shown; ! = not active in a repeat. The list is not random: actives were taken first. Their share in the collection is about 2.6%.

SMILES | EP2 modulator | Granule exo inh | MC4R ag barr | T cell modulator | MC4R antagonist | EP2 antag
C#CCOCCOCCOCCNc1nc(N2CCN(C(=O)C([C@@H](C)CC)n3cc(C(N)CC(C)C)nn3)CC2)nc(N2CCN(C(=O)[C@H](CCC(=O)O)n3cc(C(N)CC(C)C)nn3)CC2)n1 (some centres not stated) | 25 | 76* | -2 | x | 4 | 16
CCc1nc2c(OCC=C(C)C)cccn2c1N(C)C(=O)c1ccccc1F | x | -7 | -2 | x | 3 | x
CC(C)(C)c1ccc(Cn2nnc3c(=O)[nH]c(C4CCCN(C(=O)c5cccs5)C4)nc32)cc1 (configuration not stated) | x | 37 | 1 | 281 | -4 | x
O=C(Cc1ccc(Cl)cc1)Nc1ccc(-c2cc3ccccc3oc2=O)c(Cl)c1 | 9 | -2 | 0 | 115 | -16 | 5
CCCCC(C)(O)C/C=C/[C@H]1[C@H](O)CC(=O)[C@@H]1CCCCCCC(=O)OC (some centres not stated) | 97* | x | x | x | x | 10
CCCOC(=O)C(C)Nc1n[nH]c(=S)[nH]c1=O (configuration not stated) | -55 | x | x | x | x | 86*
CCc1cccc(NC(=O)Cn2cccc2)c1 | -6 | -2 | 1 | 301 | -3 | -1
Cc1cccn2c(=O)c3cc(C(=O)N4CCOCC4)n(C)c3nc12 | x | 3 | -1 | 207 | 3 | x
COc1ccc(/C=N\NC(=O)c2ccc(-c3ccccc3)cc2)cc1COC(C)=O | x | 2 | 9.1* | 391 | 0 | x
Cn1c(SCC(=O)c2ccc3c(c2)NC(=O)CO3)nc2ccccc21 | -17 | 2 | 14* | 309 | 27 | 18
O=C(Nc1ccc(F)c(F)c1)c1cnc(-c2ccccc2)nc1-c1ccccc1 | 7 | 0 | 8.7* | 378 | -1 | 2
C=CCNC(=S)NNC(=O)C(CCC(C)C)CC(C)O (configuration not stated) | -10 | -1 | -1 | 434 | 7 | 15
NC(=O)CC(NC(=O)c1ccc(Br)cc1)c1ccc(N2CCN(c3ccccn3)CC2)c([N+](=O)[O-])c1 (configuration not stated) | 8 | 65* | -2 | 199 | 0 | 25
Cc1c(C(=O)N(Cc2ccccc2Cl)C2CCS(=O)(=O)C2)oc2ccccc12 (configuration not stated) | x | 0 | -1 | 503 | 15 | x
C[C@@H]1CC=C[C@H]2[C@H]1C(=O)N(Cc1ccccc1)[C@H]2c1ccc(F)c(-c2ccc(N(C)C)cc2)c1 | 41 | -7 | -2 | 194 | -3 | 8
COC(=O)c1ccccc1Nc1ccccc1 | 64* | -2 | 0 | 160 | 3 | 9
O=C(COC(=O)c1ccc2ncsc2c1)Nc1ccccc1Cl | x | 1 | -1 | 279 | 1 | x
CC1CCC(NC(=O)Cn2ncc3ccccc32)CC1 (configuration not stated) | 14 | 5 | 1 | 316 | 4 | 11
COc1ccc(NC(=O)c2ccco2)cc1NC(=O)c1ccccc1F | -26 | -4 | 9.4* | 263 | 3 | 4
O=C1CC(N2CCC(c3nc4ccccc4s3)CC2)C(=O)N1Cc1ccccc1 (configuration not stated) | -13 | 0 | 1 | 559 | 15 | 4
CCNc1nc(SCc2ccccc2)nc(N2CCOCC2)n1 | 63* | -1 | 1 | 168 | 10 | 7
N#C/C(=C/c1ccc(N2CCCCCC2)o1)c1ccc(Cl)cc1 | 4 | 84* | 2 | 454 | 19 | 8
Cc1csc(NC(=O)COc2ccc3c(C)cc(=O)oc3c2)n1 | 9 | 2 | 9.4* | 403 | -9 | 9
CC(C)(C)Nc1nc2nonc2nc1NC(C)(C)C | -32 | 2 | -1 | 0.0* | 9 | 13
NCC1CCN(c2nc3ccccc3c3c2CCCC3)CC1 | x | 9 | 3 | x | 2 | x
SMILES | EP2 modulator | Granule exo inh | MC4R ag barr | T cell modulator | MC4R antagonist | EP2 antag
Cc1ccccc1OCc1nnc(SCC(=O)Nc2ccc3c(c2)OCO3)n1C | 18 | -5 | -2 | 566 | -3 | 6
Clc1cccc(CNc2nc(-c3cccnc3)nc3ccccc23)c1 | x | 99* | 8 | x | 1 | x
CN=C1NC(C)(C)C2CCC(C)(CC2)S1 | x | 1 | -1 | x | 9 | x
Cc1ccc(S(=O)(=O)Nc2ccc3ccccc3c2)cc1 | x | 0 | 9.4* | x | 2 | x
O=P(O)(OCc1ccccc1)OCc1ccccc1 | x | 1 | 0 | 517 | 7 | x
COc1ccccc1C1/C(=C(/O)c2ccc(C)cc2)C(=O)C(=O)N1CC(C)O (configuration not stated) | 20 | 1 | -3 | 217 | 1 | 21
CCOC(=O)N1CCN(c2nc(C(F)(F)F)nc3c(C)cc(C)cc23)CC1 | 32 | 2 | 0 | 160 | 8 | 8
O=c1ccc2[n+]([O-])c3ccc(O)cc3oc-2c1 | -253 | 3 | -1 | x | 1 | 83*
CN1[C@@H](C(=O)NCc2ccccn2)C[C@@H](c2cccs2)NS1(=O)=O | 85* | x | x | x | x | x
COc1cccc(-c2cnc3c(NC=O)cc(-c4ccccc4Oc4ccccc4)cn23)c1 | x | 20 | 8.8* | x | 1 | x
Cc1ccc(-c2noc(CCC(=O)Nc3cc(C)ccn3)n2)cc1 | 22 | 1 | 9.2* | 154 | 11 | 18
CC1CCN(CCCNC(=O)c2cc3c(s2)-c2ccccc2OC3)CC1 | x | 8 | -1 | i | 9 | x
CCCCNc1cnn(-c2ccccc2)c(=O)c1Cl | -6 | 0 | -1 | 494 | -5 | 3
CC(C)(C)C1CCC2(CC1)CCN(CCCN1CCOCC1)CC2 | 7 | x | x | x | x | 44*
CCOCCOC(=O)c1ccc(-n2cncn2)nc1 | -1 | 2 | 2 | 133 | -4 | 16
CC(C)c1ccc(S(=O)(=O)N2CCCCC2)cc1 | 14 | -6 | -3 | 380 | 15 | 5
c1ccc(CNc2nc(-c3ccccc3)nc3ccccc23)cc1 | x | 2 | 2 | 148 | -1 | x
COc1ccc(N=c2oc3cc(O)ccc3cc2C(=O)Nc2ccccn2)cc1OC | -84 | 6 | -2 | 67 | 10 | 43*
O=C1c2ccccc2[C@@H]([C@H]2c3ccccc3C(=O)c3cc(Br)ccc32)c2ccc(Br)cc21 | 4 | x | x | x | x | 54*
COc1ccc(NC(=S)N2CCN(S(C)(=O)=O)CC2)cc1OC | x | 1 | -2 | 259 | 2 | x
O=C(N/C=N/OCc1ccc(Cl)cc1Cl)NOCc1ncc(C(F)(F)F)cc1Cl | 61* | -2 | 4 | 246 | 1 | 5
Cc1ccc(NC(=O)c2ccc([N+](=O)[O-])o2)c(C)c1 | -98 | 5 | -1 | 412 | 3 | 11
Oc1[nH]c2ccccc2c1N=Nc1cccc(Cl)c1 | x | -2 | 0 | 170 | -4 | x
Cc1ccc2c(c1)N(CC(=O)N1c3ccccc3Sc3ccccc31)C(=O)CO2 | 63* | x | x | x | x | 9
CCN1CCN(c2ncnc3scc(-c4ccc(C)c(C)c4)c23)CC1 | x | 82* | 1 | 202 | 14 | x

Compound activity (PubChem)
